From ChEMBL document CHEMBL1158161, “Study of chemical stability of antivirally active 5-azacytosine acyclic nucleoside phosphonates using NMR spectroscopy” (Bioorg Med Chem, 2008)
≈ marks a conversion by molar mass, not a printed value.

Key:
[1] = Stability in PBS at pH 7.4 assessed as half life; type: physicochemical
Method in brief: (§1)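 Hydrolytic decomposition was followed by ¹H NMR on 30 mg samples in D₂O, with spectra recorded periodically. Media were 1 M glycine (pH 5.75), PBS (pH 7.4, phosphate with NaCl), or 50 mM phosphate at pH 4.0 or 10.0. Buffers were made in H₂O, lyophilized and redissolved in D₂O. Low-field signals were integrated to give a rate constant k and a half-life.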

[2] = Stability in 1 M glycine solution at pH 5.8 assessed as half life; type: physicochemical; method in brief: as §1
[3] = Stability in phosphate buffer at pH 4.0 assessed as half life; type: physicochemical; method in brief: as §1
[4] = Stability in phosphate buffer at pH 10.0 assessed as half life; type: physicochemical; method in brief: as §1
Vaccinia virus = experiment: Antiviral activity against vaccinia virus; type: functional, organism-based; settings: Orthopoxvirus vaccinia
Human alphaherpesvirus 3 = experiment: Antiviral activity against VZV; type: functional, organism-based
Human alphaherpesvirus 1 = experiment: Antiviral activity against HSV1; type: functional, organism-based
Human betaherpesvirus 5 = experiment: Antiviral activity against HCMV; type: functional, organism-based
Human betaherpesvirus 6 = experiment: Antiviral activity against HHV6; type: functional, organism-based
[5] = Stability in 1 M glycine solution assessed as half life; type: physicochemical; method in brief: as §1
[6] = Stability in PBS assessed as half life; type: physicochemical; method in brief: as §1
[7] = Cytotoxicity against HEL cells; type: cell-based; settings: human

Structure (SMILES) | half-life [5] [days] | half-life [6] [days] | CC50 [7] [µg/mL] | MCC [7] [µg/mL] | further results
Nc1ncn(C[C@H](O)CO)c(=O)n1 | – | – | – | – | half-life [1]: 19.6 days; half-life [2]: 15.8 days; half-life [3]: 17.8 days; half-life [4]: 10.3 days
CCCCCCCCCCCCCCCCCCOP1(=O)CO[C@@H](Cn2cnc(N)nc2=O)CO1 (stereo not given in full) | – | – | – | – | EC50 (Vaccinia virus): 0.037 µg/mL (≈ 0.0719 µM); EC50 (Human alphaherpesvirus 3): ≤ 0.00014 µg/mL; EC50 (Human alphaherpesvirus 1): 0.003 µg/mL (≈ 0.00583 µM); EC50 (Human betaherpesvirus 5): ≤ 0.00014 µg/mL; EC50 (Human betaherpesvirus 6): 0.008 µg/mL (≈ 0.0155 µM)
NC(N)=NC(=O)NC[C@H]1COP(=O)(O)CO1 | 14.7 | 29.7 | > 100 | > 100 | –
NC(N)=NC(=O)NCCOCP(=O)(O)O | 26.2 | 39.3 | > 100 | > 100 | –
NC(N)=NC(=O)NC[C@@H](COC=O)OCP(=O)(O)O | 4.75 | 4.98 | > 100 | > 100 | –
NC(N)=NC(=O)NC[C@H](O)CO | 16.1 | 19.6 | > 100 | > 100 | –
